Most compounds without a hit are left out; they make up all but 4.1% or so of the library.
FLuc act counter – affects firefly luciferase, flagging false hits in luciferase stimulation screens. P08659. ATPlite luciferase biochemical, luminescence, 10 min; 0 = ATP-free wells, 1 = DMSO control. activation factor at 10 µM. 200,000 tested, under 10 active;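 active = luciferase activation factor, scaled between plate controls, of at least 2 with compound at 10 µM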
Target sequence (P08659 whole entry, looked up): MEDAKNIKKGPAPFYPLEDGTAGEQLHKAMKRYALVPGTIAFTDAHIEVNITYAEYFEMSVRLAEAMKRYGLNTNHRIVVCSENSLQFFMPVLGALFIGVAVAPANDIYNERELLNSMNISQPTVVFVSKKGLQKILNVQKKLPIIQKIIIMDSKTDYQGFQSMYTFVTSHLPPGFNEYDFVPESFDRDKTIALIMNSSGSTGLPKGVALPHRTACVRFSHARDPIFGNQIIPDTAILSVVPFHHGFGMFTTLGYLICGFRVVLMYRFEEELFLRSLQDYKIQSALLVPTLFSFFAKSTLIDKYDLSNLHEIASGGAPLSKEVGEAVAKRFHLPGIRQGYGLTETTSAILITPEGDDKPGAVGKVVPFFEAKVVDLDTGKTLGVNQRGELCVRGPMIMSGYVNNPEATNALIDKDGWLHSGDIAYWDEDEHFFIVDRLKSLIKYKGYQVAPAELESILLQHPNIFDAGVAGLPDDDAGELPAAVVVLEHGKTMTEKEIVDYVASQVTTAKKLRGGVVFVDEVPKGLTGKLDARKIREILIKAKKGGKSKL
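Material: Luciferase/luciferin reagent mix | Doses: Test compounds dosed from 2 mM stocks in 100% DMSO | Timing: 10 min incubation after luciferase reagent addition, room temperature | Measured by: Luminescence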
NF-kB neuron act – compounds increasing NF-kB expression in human neuronal cells; NF-kB reporter expression; stronger effect = higher value; fold change at 12.5 µM; 1.6% of 190,000 active; AID 1239; in the data active = fold change above about 3.3
APP 5'UTR act – activates APP 5'UTR luciferase reporter; activation, % at 2 µM; SH-SY5Y APP 5'UTR luciferase reporter, luminescence; zero percent = DMSO vehicle wells; AID 1276; 1% of 190,000 active;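 active = activation above a set limit, based on mean plus 3 SD of controls, cut at about 140% in these data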
FLuc inh counter – Photinus pyralis luciferase inhibition counter-screen; ATPLite firefly luciferase biochemical luminescence, 10 min; inhibition, % at 10 µM; 1.5% of 200,000 active;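 active = inhibition above about 50% when tested at 10 µM, limit read from the data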
STAT1 activator – activators of IFN-gamma induced STAT1 signaling. activation (% of control), % at 5.5 µM. 2.6% of 200,000 active. NIH 3T3 STAT1-luciferase reporter, luminescence; 100% = IFN-gamma alone, no compound. AID 932;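 active = activation above the screen-wide mean activation plus 3 SD, cut at about 130% in these data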;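 also: raw ratio to IFN-gamma control signal so 100% means no change and 0% no light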
The depositor's hits bear a star; x = no result shown.

SMILES	FLuc act counter	NF-kB neuron act	APP 5'UTR act	FLuc inh counter	STAT1 activator
CCC(=O)Nc1ccc(C(=O)OCc2ccccc2Cl)cc1	1	1.6	45	-5	137*
COC(=O)c1ccc(CO/N=C/c2ccc(OC)cc2)o1	1	4.6*	11	-2	121
CCOC(=O)c1nn(-c2ccc(C)cc2)cc1C(=O)c1ccccc1	0.4	6.6*	145*	64*	144*
O=C(Nc1cc2c(cc1Cl)OCCCO2)c1ccc(F)cc1	0.9	2.9	62	9	145*
Cc1cc(-c2cccs2)n[nH]1	1	0.97	20	0	99
Cn1c(=O)c2c(nc(SCCCC#N)n2Cc2ccccc2F)n(C)c1=O	1	0.76	-4	-5	95
Cc1cc(OCc2cn3cccnc3n2)ccc1Cl	0.8	2.1	37	16	131*
Cc1ccc(NCCC(=O)c2cccs2)cc1Cl	1	2	-5	-1	110
CC(=NC1CC1)c1c(-c2ccccc2)[nH]n(-c2nc3ccccc3s2)c1=O	1	0.89	6	-2	114
COc1cccc2cc(C(=O)c3ccccc3)oc12	0.6	2.5	119	42	137*
COc1cc(C=C(C(C)=O)C(C)=O)ccc1O	1.1	1.3	0	-7	95
O=C1OCC2=C1C(c1ccc(F)cc1)c1cc3c(cc1N2)OCO3 (stereo unspecified)	1	2.9	-95	-4	100
C/C(=N\Nc1nc(-c2ccccc2)cs1)c1cccs1	0.7	0.64	116	31	145*
NC1=NC(=Nc2ccc(Br)cc2)c2ccccc21	0.5	1.2	-7	53*	103
CCOc1ccc(NC(=O)Nc2cccnc2)cc1	0.2	1.6	47	77*	106
Nc1nc2ccccc2n1C(=O)c1ccccc1	0.1	3.2	161*	90*	73
CC1(C)CC(=O)C(C=Nc2ccc3c(c2)OCO3)=C(O)C1	0.9	1.6	20	13	132*
Cc1cc(C(=O)CSc2nc3ccccc3o2)c(C)n1CC1CCCO1 (stereo unspecified)	0.8	0.78	47	22	142*
COc1ccccc1-c1noc(-c2ccco2)n1	0.7	2.6	118	27	131*
Cc1c(C(N)=O)c(-c2ccccc2)nn1-c1ccccc1	1.1	1.2	2	-5	99
O=C(CSc1cccc2cccnc12)N1CCCC1	1	5*	-28	-3	97
O=C(Cn1cnc2ccccc2c1=O)c1ccc2ccccc2c1	1	2.5	1	-3	120
COc1ccc(-c2ccc(SCC(=O)Nc3nnc(C)s3)nn2)cc1	0.4	1.9	5	64*	120
C/C(=N\NC(=O)c1ccccc1)c1ccccc1F	0.6	1	95	38	132*
COc1ccc(CCNC(=O)c2cc(-c3cccs3)on2)cc1OC	1.1	2.3	-9	-8	102
SMILES	FLuc act counter	NF-kB neuron act	APP 5'UTR act	FLuc inh counter	STAT1 activator
CCCCCOC(=O)c1[nH]c2c(c1C)C(=O)C(C(=O)OC)C(C)C2 (stereo unspecified)	1	2	28	4	109
CCCCc1c(C)nc2ccc(C(=O)OCC)cc2c1Cl	1.1	1.3	11	-5	106
CCn1c(C)nc2cc(C(=O)N/N=C/c3ccccc3)ccc21	0.8	3	55	25	145*
O=C(Nc1ccc2nc(-c3cccnc3)[nH]c2c1)C1CCCCC1	0.4	0.67	28	64*	104
Cc1cc(C)c(C)c(S(=O)(=O)Nc2ccccc2C(=O)O)c1C	0.9	0.99	8	6	98
NC(=O)CSc1nc(N)c2c3c(sc2n1)CCCCC3	0.8	1.4	11	24	109
CC(C)Oc1ccccc1C1Nc2ccccc2C(=O)N1c1ccc2c(c1)OCCO2 (stereo unspecified)	0.9	4.6*	150*	7	116
CCOC(=O)C1CCN(C(=O)NS(=O)(=O)c2ccc(C)cc2)CC1	1.1	1	19	-9	97
CCOC(=S)N/C(=N\S(=O)(=O)c1ccccc1)c1ccccc1	1	1.2	-3	-5	101
COCCNC(=O)/C(C#N)=C/c1cc(C)n(C2CCCCC2)c1C	0.3	3	144*	72*	134*

From PubChem BioAssay
